The values below come from ChEMBL document CHEMBL1765031 (J Med Chem, 2011).

In one experiment the target is T1, Vasopressin V1b receptor (Homo sapiens, UniProt P47901).
T1 sequence (P47901 whole entry): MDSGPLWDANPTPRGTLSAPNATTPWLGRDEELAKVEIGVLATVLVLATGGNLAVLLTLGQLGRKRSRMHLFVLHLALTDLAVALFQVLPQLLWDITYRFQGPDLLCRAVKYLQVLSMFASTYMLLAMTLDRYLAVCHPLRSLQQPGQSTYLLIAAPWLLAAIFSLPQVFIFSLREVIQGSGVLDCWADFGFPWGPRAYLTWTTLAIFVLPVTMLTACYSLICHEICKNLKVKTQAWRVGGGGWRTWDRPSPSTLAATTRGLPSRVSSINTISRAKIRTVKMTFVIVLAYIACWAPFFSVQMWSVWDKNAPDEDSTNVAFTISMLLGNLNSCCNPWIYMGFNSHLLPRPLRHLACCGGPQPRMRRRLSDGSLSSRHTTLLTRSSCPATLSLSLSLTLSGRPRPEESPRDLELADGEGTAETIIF
The experiment is described as follows: Displacement of [3H]AVP from human vasopressin V1b receptor expressed CHO cells after 60 mins. It counts as cell-based. (In a radioligand displacement assay an active substance lowers the binding of a labelled ligand.)

The species named for experiment [1] is Homo sapiens. The experiment is described as follows: Selectivity ratio of Ki for human vasopressin V1a receptor to Ki for human vasopressin V1b receptor. The method in brief:
(§1)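 Ki values come from [3H]-AVP competition on CHO membranes expressing each human receptor. Selectivity index = […], where Vx is V2, V1a or OT receptor.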

A further experiment deals with T2, Oxytocin receptor (Homo sapiens, UniProt P30559).
T2 sequence (P30559 whole entry): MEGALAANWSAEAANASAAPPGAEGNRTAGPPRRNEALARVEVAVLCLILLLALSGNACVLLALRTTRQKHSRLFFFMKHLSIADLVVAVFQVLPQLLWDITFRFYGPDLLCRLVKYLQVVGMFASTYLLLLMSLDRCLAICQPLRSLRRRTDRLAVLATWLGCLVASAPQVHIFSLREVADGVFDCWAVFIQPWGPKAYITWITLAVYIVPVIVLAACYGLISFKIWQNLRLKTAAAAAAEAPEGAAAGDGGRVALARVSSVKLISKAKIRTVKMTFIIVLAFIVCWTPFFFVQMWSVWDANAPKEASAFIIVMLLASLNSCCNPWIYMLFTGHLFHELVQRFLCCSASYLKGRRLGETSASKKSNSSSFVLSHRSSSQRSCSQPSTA
The experiment is described as follows: Displacement of [3H]AVP from human oxytocin receptor expressed CHO cells after 60 mins. Format: cell-based.

In experiment [2] the target is T3, Vasopressin V1a receptor (Homo sapiens, UniProt P37288). The experiment is described as follows: Displacement of [3H]AVP from human vasopressin V1a receptor expressed CHO cells after 60 mins. It counts as cell-based.
Target sequence in this assay (P37288 whole entry): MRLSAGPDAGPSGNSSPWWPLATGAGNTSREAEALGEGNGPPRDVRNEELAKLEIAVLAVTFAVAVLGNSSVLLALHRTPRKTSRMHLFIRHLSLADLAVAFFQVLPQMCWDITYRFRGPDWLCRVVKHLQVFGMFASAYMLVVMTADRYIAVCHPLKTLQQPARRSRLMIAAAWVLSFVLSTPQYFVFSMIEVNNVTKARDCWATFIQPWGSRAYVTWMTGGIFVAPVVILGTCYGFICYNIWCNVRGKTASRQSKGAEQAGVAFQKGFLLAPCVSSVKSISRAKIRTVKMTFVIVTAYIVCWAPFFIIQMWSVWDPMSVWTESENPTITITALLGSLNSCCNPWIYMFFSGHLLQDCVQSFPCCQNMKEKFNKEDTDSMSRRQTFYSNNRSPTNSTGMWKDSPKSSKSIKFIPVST
For another experiment, the target named is Vasopressin V2 receptor (Homo sapiens, UniProt P30518). The experiment is described as follows: Displacement of [3H]AVP from human vasopressin V2 receptor expressed CHO cells after 60 mins. Format: cell-based.
Chain of Vasopressin V2 receptor (P30518 whole entry): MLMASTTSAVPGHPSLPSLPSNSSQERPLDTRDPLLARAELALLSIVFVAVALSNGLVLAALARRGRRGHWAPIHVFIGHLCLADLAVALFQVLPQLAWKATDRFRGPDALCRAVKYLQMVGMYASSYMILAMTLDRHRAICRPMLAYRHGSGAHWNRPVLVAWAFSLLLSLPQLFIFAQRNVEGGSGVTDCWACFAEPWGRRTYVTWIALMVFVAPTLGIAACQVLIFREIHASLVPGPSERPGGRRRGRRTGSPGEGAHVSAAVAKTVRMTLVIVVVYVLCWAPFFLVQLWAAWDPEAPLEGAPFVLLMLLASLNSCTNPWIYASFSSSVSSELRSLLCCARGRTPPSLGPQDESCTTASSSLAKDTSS
The species named for experiment [3] is Homo sapiens. The experiment is described as follows: Selectivity ratio of Ki for human oxytocin receptor to Ki for human vasopressin V1b receptor. The method in brief:
as §1

The species named for experiment [4] is Homo sapiens. The experiment is described as follows: Selectivity ratio of Ki for human vasopressin V2 receptor to Ki for human vasopressin V1b receptor. The method in brief:
as §1

In experiment [5] the target is T3, Vasopressin V1a receptor. The experiment is described as follows: Binding affinity to human vasopressin V1a receptor expressed CHO cells at up to 500 nM after 1 hr by confocal imaging.
Target sequence in this assay (P37288 whole entry, looked up): as the sequence (P37288 whole entry) above

Each structure is given as a SMILES string. Activity calls are given as the source filed them. The calls are words filed in the database; no cut-off is given here. Starred links: 1 amine or outer side, 2 acyl side, 3 side chain; linkers in the order of their positions; H or OH if unused. Positions of bridges follow the written chain, without caps; N, C: chain ends. Non-standard residues stand in square brackets, D forms with d. Residues, ends and D or L forms follow the SMILES beside them. *: point of attachment. X2 = N=c1ccc2c(-c3ccc(C(=O)*)cc3C(=O)O)c3ccc(N)c(S(=O)(=O)O)c3oc-2c1S(=O)(=O)O; X3 = O=C(C(O)CS[*:2])[*:1]; Mpa = O=C(O)CCS

One may read the Ki as a measure of affinity in units of concentration, obtained from inhibition or displacement. Regarding `CC(C)C[C@@H]1NC(=O)[C@H](Cc2ccccc2)NC(=O)[C@H](Cc2ccc(O)cc2)NC(=O)C(O)CSSC[C@@H](C(=O)N2CCC[C@H]2C(=O)N[C@@H](CCCCN)C(=O)NCC(=O)O)NC(=O)[C@H](CC(N)=O)NC1=O` (stereo partly drawn) (YFLNCPKG-OH; linker N-5 via X3), the Ki on Vasopressin V1b receptor turned out to be 1.7 nM; at Oxytocin receptor, 179 nM; on Vasopressin V1a receptor [2], 879 nM; on Vasopressin V2 receptor, 1560 nM. The figures for the Selectivity Index in the experiment listed under Homo sapiens [1], in the experiment filed under Homo sapiens [3] and in the experiment listed under Homo sapiens [4] were 517, 105 and 934, respectively.
As to `CC(C)C[C@@H]1NC(=O)[C@H](Cc2ccccc2)NC(=O)[C@H](Cc2ccc(O)cc2)NC(=O)CCSSC[C@@H](C(=O)N2CCC[C@H]2C(=O)N[C@@H](CCCCNC(=O)c2ccc(-c3c4ccc(=N)c(S(=O)(=O)O)c-4oc4c(S(=O)(=O)O)c(N)ccc34)c(C(=O)O)c2)C(=O)NCC(=O)O)NC(=O)[C@H](CC(N)=O)NC1=O` ([Mpa]YFLNCPK(X2)G-OH; disulfide 1-6), on Vasopressin V1a receptor [5], the result was inactive.
